According to ChEMBL document CHEMBL3272339, “Catechol O-methyltransferase. 7. Affinity labeling with the oxidation products of 6-aminodopamine” (J Med Chem, 1976):
Blank lines part the entries; values can stand above or below the molecule they belong to. Activity calls are given as the source filed them. The rule behind the calls is not given here.

Experiments:
[1] = Chemical stability of the compound assessed as polymerization under aerobic condition by spectrophotometric analysis; assay type: physicochemical
[2] = target: T1, Catechol O-methyltransferase (Rattus norvegicus) (UniProt P22734); test: Inhibition of Sprague-Dawley rat liver COMT under anaerobic condition at 37 degC
T1 sequence (whole entry): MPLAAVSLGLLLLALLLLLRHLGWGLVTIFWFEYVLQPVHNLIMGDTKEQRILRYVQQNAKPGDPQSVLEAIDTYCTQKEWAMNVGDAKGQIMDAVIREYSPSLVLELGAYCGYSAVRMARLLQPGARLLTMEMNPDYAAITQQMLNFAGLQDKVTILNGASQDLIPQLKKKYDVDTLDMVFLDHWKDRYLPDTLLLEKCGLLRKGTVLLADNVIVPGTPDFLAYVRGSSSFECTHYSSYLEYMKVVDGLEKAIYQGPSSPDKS

[3] = Chemical stability of the compound in seal ampules containing water under nitrogenous condition at 5 umol/ml measured up to 4 hrs; assay type: physicochemical; details: buffer, 5000 µM
In short: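 Stock prepared fresh for each experiment at 5 μmol/ml in water in sealed ampules under nitrogen; aliquots withdrawn as needed and checked for signs of oxidation over up to 4 hr.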

[4] = target: T1, Catechol O-methyltransferase (Rattus norvegicus); test: Inhibition of Sprague-Dawley rat liver COMT at 0.25 to 1.25 mM preincubated for > 50 mins at 37 degC
In short: (§1)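 COMT came from male Sprague–Dawley rat liver (180–200 g), purified about 50-fold through the calcium phosphate stage. Inhibitor (fresh aqueous stock under N₂) was preincubated with enzyme, MgCl₂ and phosphate buffer pH 7.60 at 37°. Timed aliquots were assayed for 5 min at 37° with ¹⁴C-SAM and 3,4-dihydroxybenzoate or DHA, stopped with HCl, and products extracted and counted. Residual activity was taken against unpreincubated controls, in duplicate.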

[5] = target: T1, Catechol O-methyltransferase (Rattus norvegicus); test: Inhibition of Sprague-Dawley rat liver COMT under aerobic condition at 37 degC in presence of antioxidant sodium metabisulfite
[6] = target: T1, Catechol O-methyltransferase (Rattus norvegicus); test: Irreversible inhibition of Sprague-Dawley rat liver COMT
[7] = target: T1, Catechol O-methyltransferase (Rattus norvegicus); test: Inhibition of Sprague-Dawley rat liver COMT under aerobic condition at 37 degC in presence of catalase
[8] = Half life of the compound assessed as cyclization to 6-hydroxy-2H-indol-5(3H)-one at 37 degC; assay type: physicochemical
[9] = target: T1, Catechol O-methyltransferase (Rattus norvegicus); test: Inhibition of Sprague-Dawley rat liver COMT
[10] = target: T1, Catechol O-methyltransferase (Rattus norvegicus); test: Inhibition of Sprague-Dawley rat liver COMT using 10 mM DHA as substrate assessed as residual activity under aerobic condition at 189 uM at 37 degC after 40 mins relative to control
[11] = target: T1, Catechol O-methyltransferase (Rattus norvegicus); test: Inhibition of Sprague-Dawley rat liver COMT using > 0.3 mM SAM as substrate at 0.19 mM at 37 degC after 40 mins
[12] = target: T1, Catechol O-methyltransferase (Rattus norvegicus); test: Inhibition of Sprague-Dawley rat liver COMT using 2.5 mM DHA/0.4 mM SAM as substrate assessed as residual activity under aerobic condition at 189 uM at 37 degC after 40 mins relative to control
[13] = target: T1, Catechol O-methyltransferase (Rattus norvegicus); test: Inhibition of Sprague-Dawley rat liver COMT using 10 mM DHA/0.4 mM SAH as substrate assessed as residual activity under aerobic condition at 189 uM at 37 degC after 40 mins relative to control
[14] = target: T1, Catechol O-methyltransferase (Rattus norvegicus); test: Inhibition of Sprague-Dawley rat liver COMT using 2.5 mM DHA as substrate assessed as residual activity under aerobic condition at 189 uM at 37 degC after 40 mins relative to control
[15] = target: T1, Catechol O-methyltransferase (Rattus norvegicus); test: Inhibition of Sprague-Dawley rat liver COMT assessed as residual activity under aerobic condition at 189 uM at 37 degC after 40 mins in presence of catalase relative to control
In short: (§2)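 Partially purified rat liver COMT (male Sprague-Dawley, calcium phosphate stage, ~50-fold) preincubated at 37° with inhibitor (189 μM), MgCl2 1.38 mM, phosphate buffer pH 7.60. Additions: sodium metabisulfite 0.15 M or catalase 250 μg. Anaerobic runs in sealed ampules under nitrogen. Residual activity vs unpreincubated controls; duplicates.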

[16] = target: T1, Catechol O-methyltransferase (Rattus norvegicus); test: Inhibition of Sprague-Dawley rat liver COMT at 0.25 mM preincubated for > 50 mins at 37 degC
[17] = target: T1, Catechol O-methyltransferase (Rattus norvegicus); test: Inhibition of Sprague-Dawley rat liver COMT using > 0.3 mM SAH as substrate at 0.19 mM at 37 degC after 40 mins
[18] = target: T1, Catechol O-methyltransferase (Rattus norvegicus); test: Inhibition of Sprague-Dawley rat liver COMT using 0.76 mM SAM as substrate assessed as residual activity under aerobic condition at 189 uM at 37 degC after 40 mins relative to control
[19] = target: T1, Catechol O-methyltransferase (Rattus norvegicus); test: Inhibition of Sprague-Dawley rat liver COMT using 10 mM DHA/0.4 mM SAM as substrate assessed as residual activity under aerobic condition at 189 uM at 37 degC after 40 mins relative to control
[20] = target: T1, Catechol O-methyltransferase (Rattus norvegicus); test: Inhibition of Sprague-Dawley rat liver COMT assessed as residual activity under anaerobic condition at 189 uM at 37 degC after 40 mins relative to control; in short: as §2
[21] = target: T1, Catechol O-methyltransferase (Rattus norvegicus); test: Inhibition of Sprague-Dawley rat liver COMT using 0.76 mM SAH as substrate assessed as residual activity under aerobic condition at 189 uM at 37 degC after 40 mins relative to control
[22] = target: T1, Catechol O-methyltransferase (Rattus norvegicus); test: Inhibition of Sprague-Dawley rat liver COMT assessed as residual activity under aerobic condition at 189 uM at 37 degC after 40 mins relative to control; in short: as §2
[23] = target: T1, Catechol O-methyltransferase (Rattus norvegicus); test: Inhibition of Sprague-Dawley rat liver COMT assessed as residual activity under aerobic condition at 189 uM at 37 degC after 40 mins in presence of antioxidant sodium metabisulfite relative to control; in short: as §2
[24] = target: T1, Catechol O-methyltransferase (Rattus norvegicus); test: Inhibition of Sprague-Dawley rat liver COMT at 16 to 64 uM preincubated > 50 mins at 37 degC; in short: as §1
[25] = target: T1, Catechol O-methyltransferase (Rattus norvegicus); test: Inhibition of Sprague-Dawley rat liver COMT under aerobic condition at 5 mM preincubated up to 90 mins followed by enzyme addition at 37 degC measured after 20 mins
In short: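 Inhibitor at 5.0 mM in phosphate buffer pH 7.60 was air-oxidised at 37° for various times. Aliquots then went into preincubation mixtures with purified rat liver COMT (final 64 μM) for 20 min at 37°. Residual activity was measured by the radiochemical assay with ¹⁴C-SAM and catechol substrate, with methylated products extracted into toluene–isoamyl alcohol and counted.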

Structure (SMILES): Br.CN(C)CCC1=CC(=O)C(O)=CC1=N
Stability [1]: Unstable

Structure (SMILES): Br.Br.CN(C)CCc1cc(O)c(O)cc1N
inhibition [2]: inactive
Stability [3]: Stable
inhibition [6]: Active
inhibition [7]: Active
inhibition [5]: inactive

Structure (SMILES): C[N+](C)(C)CCC1=CC(=O)C(O)=CC1=N.[Br-]
Stability [1]: Unstable

Structure (SMILES): Br.CC(N)C(C)(C)c1cc(O)c(O)cc1N (centres undefined)
inhibition [2]: inactive
Stability [3]: Stable
inhibition [9]: Active
inhibition [5]: inactive

Structure (SMILES): NCCc1cc(O)c(O)cc1N
Activity [10]: 17%
inhibition [11]: Active
Activity [12]: 63%
Activity [13]: 94%
Stability [3]: Stable
Activity [14]: 10%
Activity [15]: 1%
inhibition [16]: Active
inhibition [17]: Active
inhibition [6]: Active
Activity [18]: 26%
Activity [19]: 85%
Activity [20]: 103%
Activity [21]: 52%
Activity [22]: 2%
Activity [23]: 77%

Now from value to molecule:

inhibition [2]: inactive
Stability [3]: Stable
inhibition [4]: Active
inhibition [5]: inactive
Structure (SMILES): Br.NCC1(c2cc(O)c(O)cc2N)CCCC1

half-life [8]: 30 s
Structure (SMILES): N=C1C=C(O)C(=O)C=C1CCN

inhibition [24]: inactive
inhibition [2]: inactive
Stability [3]: Stable
inhibition [6]: Active
inhibition [25]: inactive
inhibition [7]: Active
inhibition [5]: inactive
Structure (SMILES): Br.C[N+](C)(C)CCc1cc(O)c(O)cc1N.[Br-]
